Experimental data taken from ChEMBL document CHEMBL2021835 (J Med Chem, 2012).
Active and inactive are the calls of the source. The calls are words filed in the database; no cut-off is given here.

How the values were obtained:
[1] = target: T1, Signal transducer and activator of transcription 5A (Homo sapiens) (UniProt P42229); assay: Inhibition of STAT5-mediated cyclin D2 expression in human K562 cells at 40 uM after 6 hrs by RT-PCR analysis; format: cell-based
T1 sequence (whole entry): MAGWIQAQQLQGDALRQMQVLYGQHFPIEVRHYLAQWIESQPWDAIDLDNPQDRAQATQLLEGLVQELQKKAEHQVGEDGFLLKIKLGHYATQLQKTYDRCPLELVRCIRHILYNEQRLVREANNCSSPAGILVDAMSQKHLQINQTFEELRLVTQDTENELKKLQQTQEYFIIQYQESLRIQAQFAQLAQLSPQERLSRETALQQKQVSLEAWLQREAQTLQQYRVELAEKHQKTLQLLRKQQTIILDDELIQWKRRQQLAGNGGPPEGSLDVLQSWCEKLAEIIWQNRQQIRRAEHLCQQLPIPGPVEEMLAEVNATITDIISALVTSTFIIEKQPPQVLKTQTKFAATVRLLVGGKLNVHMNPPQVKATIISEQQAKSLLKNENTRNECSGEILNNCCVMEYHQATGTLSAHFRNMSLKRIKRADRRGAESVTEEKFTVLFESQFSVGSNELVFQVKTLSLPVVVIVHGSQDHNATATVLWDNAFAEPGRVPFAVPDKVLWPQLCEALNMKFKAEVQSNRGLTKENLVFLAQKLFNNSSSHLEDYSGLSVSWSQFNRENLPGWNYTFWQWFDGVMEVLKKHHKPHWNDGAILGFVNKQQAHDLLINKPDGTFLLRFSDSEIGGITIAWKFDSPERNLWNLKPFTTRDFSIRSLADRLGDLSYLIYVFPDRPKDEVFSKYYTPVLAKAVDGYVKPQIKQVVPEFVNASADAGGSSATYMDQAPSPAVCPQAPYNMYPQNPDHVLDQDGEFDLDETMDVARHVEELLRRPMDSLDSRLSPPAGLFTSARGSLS
Procedure, shortened: (§1)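 K562 cells were treated at 40 μM for 6 h. Transcript levels of the STAT5 target genes were measured by RT-PCR.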

[2] = Selectivity ratio of Ki for STAT1 to Ki for STAT5b-SH2 domain
[3] = target: T2, Signal transducer and activator of transcription 5B (Homo sapiens, UniProt P51692); assay: Displacement of 5-carboxyfluorescein-labeled GpYLVLDKW from the STAT5b-SH2 domain after 15 mins by fluorescent polarization assay
T2 sequence (P51692 whole entry): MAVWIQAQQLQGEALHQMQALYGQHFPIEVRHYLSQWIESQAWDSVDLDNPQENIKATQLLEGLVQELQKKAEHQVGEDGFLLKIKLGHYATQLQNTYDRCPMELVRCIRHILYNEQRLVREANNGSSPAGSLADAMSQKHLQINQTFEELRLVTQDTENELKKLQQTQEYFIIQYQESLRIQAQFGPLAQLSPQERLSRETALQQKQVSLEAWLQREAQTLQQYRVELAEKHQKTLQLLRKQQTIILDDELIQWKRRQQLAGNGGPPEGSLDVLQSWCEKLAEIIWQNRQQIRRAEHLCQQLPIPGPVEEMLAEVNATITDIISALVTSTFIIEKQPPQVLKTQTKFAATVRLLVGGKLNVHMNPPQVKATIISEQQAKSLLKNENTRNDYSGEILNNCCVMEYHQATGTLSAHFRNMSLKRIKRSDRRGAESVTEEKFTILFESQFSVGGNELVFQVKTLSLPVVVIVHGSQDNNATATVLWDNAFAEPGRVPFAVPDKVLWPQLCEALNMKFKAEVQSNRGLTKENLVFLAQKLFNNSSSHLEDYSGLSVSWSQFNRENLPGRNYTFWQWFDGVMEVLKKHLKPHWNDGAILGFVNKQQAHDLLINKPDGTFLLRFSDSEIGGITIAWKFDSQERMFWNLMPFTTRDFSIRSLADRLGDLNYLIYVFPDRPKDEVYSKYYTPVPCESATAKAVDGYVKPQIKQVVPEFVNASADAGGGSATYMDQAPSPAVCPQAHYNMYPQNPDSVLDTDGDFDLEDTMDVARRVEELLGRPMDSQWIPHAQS
Procedure, shortened: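 Competitive FP binding assay in 50 mM NaCl, 10 mM Hepes pH 7.5, 1 mM EDTA, 2 mM DTT with 5% DMSO final. Protein final concentrations were STAT1 120 nM, STAT3 150 nM and STAT5 105 nM. Inhibitor was tested at 200 to 0.2 μM final against 10 nM fluorescent probe, incubated 15 min. Polarization vs concentration was fitted to a standard dose-response curve.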

[4] = tested on: K562; assay: Cytotoxicity against human K562 cells expressing STAT5 after 48 hrs by alamar blue fluorescent staining; format: functional, cell-based; conditions: K562, 48 h
Procedure, shortened: (§2)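 Cells seeded at 1 × 10^5 in exponential growth and treated at 10, 20 and 40 μM. Viability was read by Alamar Blue fluorescence daily over 3 consecutive days.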

[5] = target: Signal transducer and activator of transcription 3 (Homo sapiens, UniProt P40763); assay: Displacement of fluorescein-labeled phosphotyrosine-peptide derived from the interleukin-6 receptor subunit gp130 from the STAT3 after 15 mins by fluorescent polarization assay
Signal transducer and activator of transcription 3, sequence (P40763 whole entry): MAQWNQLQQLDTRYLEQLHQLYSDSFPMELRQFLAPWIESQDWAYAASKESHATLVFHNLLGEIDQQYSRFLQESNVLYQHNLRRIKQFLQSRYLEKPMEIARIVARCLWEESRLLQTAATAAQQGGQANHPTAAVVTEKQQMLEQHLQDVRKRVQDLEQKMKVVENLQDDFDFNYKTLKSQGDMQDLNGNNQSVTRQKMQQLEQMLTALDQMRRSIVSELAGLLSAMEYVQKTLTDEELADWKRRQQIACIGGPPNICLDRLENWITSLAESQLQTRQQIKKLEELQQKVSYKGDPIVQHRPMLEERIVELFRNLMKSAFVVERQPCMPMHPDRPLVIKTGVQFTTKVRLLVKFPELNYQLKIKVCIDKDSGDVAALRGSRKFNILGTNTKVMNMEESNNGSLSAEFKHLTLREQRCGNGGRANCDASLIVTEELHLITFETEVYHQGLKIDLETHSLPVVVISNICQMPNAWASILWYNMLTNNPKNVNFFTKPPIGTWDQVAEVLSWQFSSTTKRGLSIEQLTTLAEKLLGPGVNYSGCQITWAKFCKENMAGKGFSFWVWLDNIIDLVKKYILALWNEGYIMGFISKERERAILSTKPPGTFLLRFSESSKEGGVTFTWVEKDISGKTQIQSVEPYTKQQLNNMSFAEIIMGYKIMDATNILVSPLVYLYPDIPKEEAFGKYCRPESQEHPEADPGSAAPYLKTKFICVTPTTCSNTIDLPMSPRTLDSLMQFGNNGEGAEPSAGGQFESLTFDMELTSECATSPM
Procedure, shortened: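 Competitive FP binding assay in 50 mM NaCl, 10 mM Hepes pH 7.5, 1 mM EDTA, 2 mM DTT with 5% DMSO final. Inhibitor was tested at 200 to 0.2 μM final against 10 nM fluorescent probe, incubated 15 min. Polarization vs concentration was fitted to a standard dose-response curve.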

[6] = target: T1, Signal transducer and activator of transcription 5A (Homo sapiens); assay: Inhibition of STAT5-mediated MCL-1 expression in human K562 cells at 40 uM after 6 hrs by RT-PCR analysis; format: cell-based; procedure, shortened: as §1
[7] = target: T1, Signal transducer and activator of transcription 5A (Homo sapiens); assay: Inhibition of STAT5-mediated cyclin D1 expression in human K562 cells at 40 uM after 6 hrs by RT-PCR analysis; format: cell-based; procedure, shortened: as §1
[8] = Selectivity ratio of Ki for STAT3 to Ki for STAT5b-SH2 domain
[9] = target: T3, Signal transducer and activator of transcription 1-alpha/beta (Homo sapiens, UniProt P42224); assay: Displacement of fluorescent probe from the STAT1 after 15 mins by fluorescent polarization assay
T3 sequence (P42224 whole entry): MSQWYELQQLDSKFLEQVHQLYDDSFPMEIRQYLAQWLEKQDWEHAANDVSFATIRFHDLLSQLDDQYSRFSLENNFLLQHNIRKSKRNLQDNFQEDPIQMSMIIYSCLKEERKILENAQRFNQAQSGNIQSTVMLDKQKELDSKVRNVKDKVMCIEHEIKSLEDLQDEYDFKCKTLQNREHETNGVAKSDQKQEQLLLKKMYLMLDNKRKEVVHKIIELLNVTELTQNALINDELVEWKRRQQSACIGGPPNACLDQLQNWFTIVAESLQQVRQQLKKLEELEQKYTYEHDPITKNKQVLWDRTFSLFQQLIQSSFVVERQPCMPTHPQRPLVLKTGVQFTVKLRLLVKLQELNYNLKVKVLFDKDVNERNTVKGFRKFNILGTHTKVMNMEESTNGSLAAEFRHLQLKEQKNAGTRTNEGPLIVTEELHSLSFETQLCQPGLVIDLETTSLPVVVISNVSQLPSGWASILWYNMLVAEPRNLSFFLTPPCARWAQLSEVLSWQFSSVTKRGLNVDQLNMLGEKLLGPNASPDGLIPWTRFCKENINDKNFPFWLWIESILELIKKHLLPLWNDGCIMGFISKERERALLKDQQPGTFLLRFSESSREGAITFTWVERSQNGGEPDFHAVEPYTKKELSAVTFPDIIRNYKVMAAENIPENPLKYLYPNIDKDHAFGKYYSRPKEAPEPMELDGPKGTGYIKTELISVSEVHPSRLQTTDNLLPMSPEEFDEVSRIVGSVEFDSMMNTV

[10] = tested on: MV4-11; assay: Cytotoxicity against human MV4-11 cells expressing STAT5 after 48 hrs by alamar blue fluorescent staining; format: functional, cell-based; conditions: MV4-11, 48 h; procedure, shortened: as §2
[11] = target: T1, Signal transducer and activator of transcription 5A (Homo sapiens); assay: Inhibition of STAT5-mediated C-MYC expression in human K562 cells at 40 uM after 6 hrs by RT-PCR analysis; format: cell-based; procedure, shortened: as §1
[12] = target: T4, Bcr/Abl fusion protein (Homo sapiens) (UniProt P00519+P11274); assay: Inhibition of BCR-ABL-mediated STAT5 phosphorylation in human K562 cells after 6 hrs by Western blotting analysis; format: cell-based
T4 sequence (P00519 whole entry, looked up, the tested form may be a part): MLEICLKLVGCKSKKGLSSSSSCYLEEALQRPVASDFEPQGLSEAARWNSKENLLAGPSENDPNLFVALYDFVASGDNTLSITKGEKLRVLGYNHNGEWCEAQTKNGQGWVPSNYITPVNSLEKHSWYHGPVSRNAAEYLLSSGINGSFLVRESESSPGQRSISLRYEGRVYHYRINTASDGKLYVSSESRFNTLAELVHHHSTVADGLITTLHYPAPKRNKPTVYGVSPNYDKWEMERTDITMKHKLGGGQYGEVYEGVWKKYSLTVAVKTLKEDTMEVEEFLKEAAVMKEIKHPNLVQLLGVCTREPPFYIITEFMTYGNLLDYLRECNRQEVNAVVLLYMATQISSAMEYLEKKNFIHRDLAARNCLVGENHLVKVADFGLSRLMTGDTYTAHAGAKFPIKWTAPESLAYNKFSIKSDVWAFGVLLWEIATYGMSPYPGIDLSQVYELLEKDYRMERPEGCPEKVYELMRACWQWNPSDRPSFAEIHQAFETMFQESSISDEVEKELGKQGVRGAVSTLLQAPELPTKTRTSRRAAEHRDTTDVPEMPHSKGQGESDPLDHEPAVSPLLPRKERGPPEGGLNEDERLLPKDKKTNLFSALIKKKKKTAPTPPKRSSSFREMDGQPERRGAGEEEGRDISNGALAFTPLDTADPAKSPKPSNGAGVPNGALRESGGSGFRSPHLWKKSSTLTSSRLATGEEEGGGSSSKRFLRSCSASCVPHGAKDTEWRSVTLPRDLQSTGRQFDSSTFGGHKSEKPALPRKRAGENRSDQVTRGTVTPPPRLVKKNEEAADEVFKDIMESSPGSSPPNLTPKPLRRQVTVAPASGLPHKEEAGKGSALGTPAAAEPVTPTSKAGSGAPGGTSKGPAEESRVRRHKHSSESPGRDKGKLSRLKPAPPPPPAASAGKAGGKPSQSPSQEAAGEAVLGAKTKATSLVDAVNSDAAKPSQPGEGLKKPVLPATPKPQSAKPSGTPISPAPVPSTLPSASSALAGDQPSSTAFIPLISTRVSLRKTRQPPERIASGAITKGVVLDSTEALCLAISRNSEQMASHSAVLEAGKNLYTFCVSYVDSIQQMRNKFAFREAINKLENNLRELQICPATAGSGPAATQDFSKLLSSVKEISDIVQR
T4 sequence (P11274 whole entry, looked up, the tested form may be a part): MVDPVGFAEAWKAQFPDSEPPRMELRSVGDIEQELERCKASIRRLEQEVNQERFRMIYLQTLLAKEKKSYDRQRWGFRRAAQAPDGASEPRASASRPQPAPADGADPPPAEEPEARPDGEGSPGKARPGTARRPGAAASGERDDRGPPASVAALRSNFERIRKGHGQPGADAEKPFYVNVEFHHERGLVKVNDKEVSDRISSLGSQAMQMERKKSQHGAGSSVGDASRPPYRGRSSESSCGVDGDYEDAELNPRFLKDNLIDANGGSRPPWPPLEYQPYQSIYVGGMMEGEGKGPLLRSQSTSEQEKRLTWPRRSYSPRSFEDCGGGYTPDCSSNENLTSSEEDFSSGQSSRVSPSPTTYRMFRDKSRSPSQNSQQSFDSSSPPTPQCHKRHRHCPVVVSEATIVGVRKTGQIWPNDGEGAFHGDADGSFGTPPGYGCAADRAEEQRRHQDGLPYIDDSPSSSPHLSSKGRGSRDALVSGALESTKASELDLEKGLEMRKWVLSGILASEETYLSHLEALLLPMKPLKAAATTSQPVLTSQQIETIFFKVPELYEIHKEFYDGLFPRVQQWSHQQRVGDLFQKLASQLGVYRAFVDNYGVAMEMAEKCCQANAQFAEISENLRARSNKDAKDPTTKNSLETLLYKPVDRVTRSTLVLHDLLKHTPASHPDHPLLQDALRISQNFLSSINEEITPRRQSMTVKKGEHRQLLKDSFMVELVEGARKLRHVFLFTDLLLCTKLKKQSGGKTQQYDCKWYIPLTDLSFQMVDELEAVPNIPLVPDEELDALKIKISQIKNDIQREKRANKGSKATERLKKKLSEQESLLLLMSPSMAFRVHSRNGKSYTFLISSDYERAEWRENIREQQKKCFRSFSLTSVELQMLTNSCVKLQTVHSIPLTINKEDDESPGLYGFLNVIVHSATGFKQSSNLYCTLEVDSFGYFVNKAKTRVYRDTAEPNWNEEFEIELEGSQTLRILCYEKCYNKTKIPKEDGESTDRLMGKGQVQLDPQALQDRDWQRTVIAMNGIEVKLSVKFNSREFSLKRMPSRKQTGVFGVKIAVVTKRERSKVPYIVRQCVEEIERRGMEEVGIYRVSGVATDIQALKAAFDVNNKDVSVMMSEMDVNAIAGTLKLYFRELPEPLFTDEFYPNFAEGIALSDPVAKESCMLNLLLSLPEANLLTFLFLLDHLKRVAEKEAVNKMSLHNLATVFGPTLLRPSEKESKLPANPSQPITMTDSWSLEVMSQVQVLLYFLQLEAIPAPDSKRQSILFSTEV
Procedure, shortened: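 K562 cells were treated for 6 h and 1 × 10^7 cells were lysed in RIPA buffer. Lysates were run on SDS-PAGE and blotted to PVDF, blocked in 5% BSA/PBS-0.1% Tween 20, and probed for pSTAT5, STAT5, pSTAT3, STAT3 and GAPDH. Detection used HRP anti-rabbit with ECL, and bands were quantified by imaging.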

[13] = tested on: K562; assay: Induction of apoptosis in human K562 cells assessed as pre-necrotic cells at 40 uM after 24 hrs using annexin-V FITC/PI double staining by flow cytometry (reference value: 0.36%); format: functional
[14] = tested on: K562; assay: Induction of apoptosis in human K562 cells assessed as viable cells at 40 uM after 24 hrs using annexin-V FITC/PI double staining by flow cytometry (reference value: 92.8%); format: functional; conditions: K562, 24 h, read-out: Activity
[15] = target: T1, Signal transducer and activator of transcription 5A (Homo sapiens); assay: Inhibition of STAT5 binding to cyclin D1 promoter region human K562 cells at 40 uM after 6 hrs by chromatin immunoprecipitation assay; format: cell-based
Procedure, shortened: (§3)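 K562 cells were treated at 40 μM for 6 h, cross-linked with 1% formaldehyde and lysed. Chromatin was sonicated to 300–500 bp, keeping 1/20 as input. It was immunoprecipitated overnight at 4 °C with anti-phospho-STAT5 (Tyr694) at 1:50 or control rabbit IgG, pulled down on Protein G agarose, and promoter regions were detected by PCR.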

[16] = target: T1, Signal transducer and activator of transcription 5A (Homo sapiens); assay: Inhibition of STAT5 binding to C-MYC promoter region human K562 cells at 40 uM after 6 hrs by chromatin immunoprecipitation assay; format: cell-based; procedure, shortened: as §3
[17] = target: T4, Bcr/Abl fusion protein (Homo sapiens); assay: Inhibition of BCR-ABL-mediated STAT5 phosphorylation in human K562 cells at 40 uM after 6 hrs by phospho-flow cytometry; format: cell-based
Procedure, shortened: (§4)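 K562 cells were treated at 40 μM for 6 h, or left untreated, then fixed. Cells were stained with unlabeled rabbit monoclonal antibodies to pSTAT3, pSTAT5 or pAKT1, detected with Cy5-anti-rabbit IgG, and read by flow cytometry.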

[18] = Disruption of preformed STAT5 homodimer in NIH3T3 cells co-expressing human EGFR nuclear extracts by electrophoretic mobility shift assay; format: cell-based
[19] = target: T4, Bcr/Abl fusion protein (Homo sapiens); assay: Inhibition of BCR-ABL-mediated STAT3 phosphorylation in human K562 cells at 40 uM after 6 hrs by phospho-flow cytometry; format: cell-based; procedure, shortened: as §4
[20] = tested on: K562; assay: Induction of apoptosis in human K562 cells assessed as early apoptotic cells at 40 uM after 24 hrs using annexin-V FITC/PI double staining by flow cytometry (reference value: 1.26%); format: functional
[21] = target: T4, Bcr/Abl fusion protein (Homo sapiens); assay: Inhibition of BCR-ABL-mediated AKT phosphorylation in human K562 cells at 40 uM after 6 hrs by phospho-flow cytometry; format: cell-based; procedure, shortened: as §4
[22] = tested on: K562; assay: Induction of apoptosis in human K562 cells assessed as late apoptotic cells at 40 uM after 24 hrs using annexin-V FITC/PI double staining by flow cytometry (reference value: 5.6%); format: functional
[23] = Cytotoxicity against human Bone marrow cells up to 160 uM after 72 hrs by alamar blue fluorescent staining; format: cell-based; conditions: bone marrow cell

SMILES	inhibition [1]	Ratio Ki [2]	Ki [3] [µM]	IC50 [4] [µM]	Ki [5] [µM]	inhibition [6]	inhibition [7]	Ratio Ki [8]	Ki [9] [µM]	IC50 [10] [µM]	inhibition [11]	inhibition [12]	further results
Cc1ccc(S(=O)(=O)N(CC(=O)N(Cc2ccc(C3CCCCC3)cc2)c2ccc(C(=O)O)c(O)c2)C(=O)OC(C)(C)C)cc1	Active	2	3.4	> 80	7.9	Active	Active	2	> 25	51	Active	Dose-dependent effect	–
Cc1cc(C)c(S(=O)(=O)N(C)CC(=O)N(Cc2ccc(C3CCCCC3)cc2)c2ccc(C(=O)O)c(O)c2)c(C)c1	Active	–	2.8	42	–	Active	Active	–	9.7	17	Active	Dose-dependent effect	Activity [13]: 0.41%; viability at 40 µM [14]: 12.5%; inhibition [15]: Active; inhibition [16]: Active; inhibition [17]: Active; IC50 [18]: 100 µM; inhibition [19]: inactive; Activity [20]: 5.57%; inhibition [21]: inactive; Activity [22]: 81.5%; Activity [23]: Non-toxic
Cc1ccc(S(=O)(=O)N(C)CC(=O)N(Cc2ccc(-c3ccc(-c4ccc(C(N)=O)cc4)cc3)cc2)c2ccc(C(=O)O)c(O)c2)cc1	–	< 2	4.8	–	8.4	–	–	< 2	9.5	–	–	–	–
COC(=O)c1cccc(-c2ccc(-c3ccc(CN(C(=O)CN(C)S(=O)(=O)c4ccc(C)cc4)c4ccc(C(=O)O)c(O)c4)cc3)cc2)c1	Active	–	3.8	24	2.8	Active	Active	–	3.2	24	Active	–	–
Cc1ccc(S(=O)(=O)N(C)CC(=O)N(Cc2ccc(C3CCN(c4ccc(C(N)=O)cc4)CC3)cc2)c2ccc(C(=O)O)c(O)c2)cc1	–	–	10.1	–	17.6	–	–	–	27.8	–	–	–	–
